This is an account of results in ChEMBL document CHEMBL1240503, “Design, synthesis and biological evaluation of new (E)- and (Z)-1,2,3-triaryl-2-propen-1-ones as selective COX-2 inhibitors” (Eur J Med Chem, 2010).

In this test the target is T1, Prostaglandin G/H synthase 1 (Ovis aries, UniProt P05979).
T1 sequence (P05979 whole entry): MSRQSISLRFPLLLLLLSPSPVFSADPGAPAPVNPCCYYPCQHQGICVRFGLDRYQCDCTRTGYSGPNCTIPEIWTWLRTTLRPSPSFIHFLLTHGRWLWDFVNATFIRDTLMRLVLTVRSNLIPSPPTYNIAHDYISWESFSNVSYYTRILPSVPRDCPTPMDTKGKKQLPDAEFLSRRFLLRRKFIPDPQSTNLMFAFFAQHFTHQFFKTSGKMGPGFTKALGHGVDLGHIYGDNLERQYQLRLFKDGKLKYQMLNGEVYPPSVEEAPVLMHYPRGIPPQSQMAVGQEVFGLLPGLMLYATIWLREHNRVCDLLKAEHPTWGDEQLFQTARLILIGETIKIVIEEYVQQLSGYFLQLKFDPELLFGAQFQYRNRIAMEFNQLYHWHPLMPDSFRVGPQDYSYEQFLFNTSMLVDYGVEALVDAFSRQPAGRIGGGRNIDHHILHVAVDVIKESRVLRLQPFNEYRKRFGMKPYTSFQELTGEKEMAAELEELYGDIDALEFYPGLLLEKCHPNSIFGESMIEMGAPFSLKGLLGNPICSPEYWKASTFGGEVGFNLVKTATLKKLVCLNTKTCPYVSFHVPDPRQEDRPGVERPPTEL
As to the kind of experiment: Inhibition of ovine COX1 by chemiluminescence assay. The gist of the method: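 Enzyme activity read as arachidonate-induced luminescence, taken as a real-time index of COX catalytic turnover; inhibition measured as loss of this luminescence signal.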
For `CS(=O)(=O)c1ccc(C(=O)/C(=C/c2ccccc2)c2ccccc2)cc1`, the IC50 came out at 13.3 µM. The molecule `CS(=O)(=O)c1ccc(C(=O)/C(=C\c2ccccc2)c2ccccc2)cc1` registered an IC50 of 14.3 µM. The figure for `CS(=O)(=O)c1ccc(C(=O)/C(=C/c2ccc(F)cc2)c2ccccc2)cc1` is 12.6 µM; for `CS(=O)(=O)c1ccc(C(=O)/C(=C\c2ccc(F)cc2)c2ccccc2)cc1` it is 30.9 µM; for `Cc1ccc(/C=C(/C(=O)c2ccc(S(C)(=O)=O)cc2)c2ccccc2)cc1` it is 10.4 µM.

Take `Cc1ccc(/C=C(\C(=O)c2ccc(S(C)(=O)=O)cc2)c2ccccc2)cc1`: the IC50 was 12.2 µM.

For the molecule `COc1ccc(/C=C(/C(=O)c2ccc(S(C)(=O)=O)cc2)c2ccccc2)cc1`, the IC50 stood at 10.7 µM. `COc1ccc(/C=C(\C(=O)c2ccc(S(C)(=O)=O)cc2)c2ccccc2)cc1` returned an IC50 of 18.4 µM. `CS(=O)(=O)c1ccc(C(=O)/C(=C/c2ccc(O)cc2)c2ccccc2)cc1` came in with an IC50 of 14.4 µM. On to `CS(=O)(=O)c1ccc(C(=O)/C(=C/c2cccs2)c2ccccc2)cc1`, for which 13.1 µM corresponded to half-maximal inhibition (IC50). For the molecule `CS(=O)(=O)c1ccc(C(=O)C(=Cc2ccncc2)c2ccccc2)cc1` (mixture of isomers), the IC50 was 12.4 µM.
